Test results from ChEMBL document CHEMBL3091448, “Identification of potent and selective cathepsin S inhibitors containing different central cyclic scaffolds” (J Med Chem, 2013).
Activity calls are given as the source filed them. The rule behind the calls is not given here.

What was measured:
[1] = Oral bioavailability in C57Bl/6 mouse at 9 mg/kg; format: ADME, organism-based; conditions: in vivo
Procedure, shortened: (§1)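 Male C57Bl/6 mice, 8 weeks old, 24−29 g. Dosing was by oral gavage at 9 mg/kg as an aqueous microsuspension in gelatin/NaCl (7.5%/0.62%), or by iv bolus at 2 mg/kg in aqueous NaCl/30% 1-methyl-2-pyrrolidone. Terminal blood (n = 2 per time point) was collected into EDTA tubes and spun at 4 °C to obtain plasma. Plasma levels were measured by LC−MS/MS after acetonitrile precipitation. Values are the mean of two experiments.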

[2] = biological target: Cathepsin B (Homo sapiens, UniProt P07858); assay: Inhibition of human cathepsin-B using Z-Val-Val-Arg-AMC as substrate up to 20 mins by fluorescence assay
Procedure, shortened: (§2)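 Fluorogenic quenched-peptide cleavage assay. Enzymes at 1 nM in 100 mM potassium phosphate pH 6.5, 5 mM EDTA-Na, 0.001% Triton X-100 and 5 mM DTT. Enzyme was added to the compound dilutions, then 20 μM substrate started the reaction: Z-Val-Val-Arg-AMC, or Z-Leu-Arg-AMC for CatK. Fluorescence (ex 360/em 465 nm) was read over 20 min. IC50 is the mean of ≥2 independent experiments.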

[3] = system: Mus musculus; assay: Reduction of ovalbumin-induced IL-2 production in DO10.11 transgenic BALB/c mouse at 50 mg/kg, po administered 30 mins before ovalbumin challenge measured after 4 hrs by luminex single-bead analysis; format: functional, organism-based; set-up: dose 50 mg/kg
Procedure, shortened: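 DO10.11 BALB/c mice carrying a transgenic ovalbumin-peptide TCR were dosed orally with compound, then challenged iv with 1.0 mg low-endotoxin ovalbumin. Plasma IL-2 was measured at 4 h by Luminex bead assay using two anti-IL-2 antibodies. Groups had n = 8, and reduction was expressed versus the ovalbumin challenge group (ANOVA with Dunnett test).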

[4] = Volume of distribution at steady state in C57Bl/6 mouse at 2 mg/kg, iv and 9 mg/kg, po; format: ADME, organism-based; conditions: in vivo, read-out: Vdss; procedure, shortened: as §1
[5] = Half life in C57Bl/6 mouse at 2 mg/kg, iv; format: ADME, organism-based; set-up: dose 2 mg/kg, route intravenous; conditions: in vivo; procedure, shortened: as §1
[6] = system: Mus musculus; assay: Dose normalized AUC in C57Bl/6 mouse at 9 mg/kg, po; format: ADME, organism-based; set-up: dose 9 mg/kg, route oral; conditions: in vivo; procedure, shortened: as §1
[7] = biological target: Procathepsin L (Homo sapiens, UniProt P07711); assay: Inhibition of human cathepsin-L using Z-Val-Val-Arg-AMC as substrate up to 20 mins by fluorescence assay; procedure, shortened: as §2
[8] = biological target: T1, Cathepsin K (Homo sapiens, UniProt P43235); assay: Inhibition of human cathepsin-K using Z-Leu-Arg-AMC as substrate up to 20 mins by fluorescence assay; procedure, shortened: as §2
T1 sequence (P43235 whole entry): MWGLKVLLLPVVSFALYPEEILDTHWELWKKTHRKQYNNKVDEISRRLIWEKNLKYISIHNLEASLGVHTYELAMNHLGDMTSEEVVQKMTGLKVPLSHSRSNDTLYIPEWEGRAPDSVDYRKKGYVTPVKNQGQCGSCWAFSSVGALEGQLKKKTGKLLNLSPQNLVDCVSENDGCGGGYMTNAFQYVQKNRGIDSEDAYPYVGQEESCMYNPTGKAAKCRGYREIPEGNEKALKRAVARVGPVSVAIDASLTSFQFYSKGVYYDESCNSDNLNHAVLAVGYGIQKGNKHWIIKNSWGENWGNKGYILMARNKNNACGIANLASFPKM

[9] = Clearance in C57Bl/6 mouse at 2 mg/kg, iv and 9 mg/kg, po; format: ADME, organism-based; conditions: in vivo; procedure, shortened: as §1
[10] = system: Plasma; assay: Metabolic stability in human plasma assessed as compound remaining at 1000 ng/mL after 5 hrs; format: ADME, cell-free
[11] = system: Mus musculus; assay: Dose normalized AUC in C57Bl/6 mouse at 2 mg/kg, iv; format: ADME, organism-based; set-up: dose 2 mg/kg, route intravenous; conditions: in vivo; procedure, shortened: as §1
[12] = system: A20; assay: Inhibition of ovalbumin-induced antigen presentation in mouse A20 cells treated 1 hr before ovalbumin addition incubated for 16 hrs followed by co-cultured with DO10.10 T-cell hybridoma cells for 24 hrs assessed as IL-2 production by luminex single-bead analysis; format: functional, cell-based
Procedure, shortened: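 A20 cells were seeded at 3 × 10⁵/mL and preincubated with compound for 1 h. Ovalbumin was then added (5 mg/mL final) for 16 h. Cells were washed three times with PBS, then DO10.10 T-cell hybridoma cells (2 × 10⁵/mL) were added. After 24 h, IL-2 was quantified by Luminex single-bead assay using two anti-IL-2 antibodies. IC50 is the mean of ≥2 independent experiments.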

[13] = Half life in C57Bl/6 mouse at 9 mg/kg, po; format: ADME, organism-based; set-up: dose 9 mg/kg, route oral; conditions: in vivo; procedure, shortened: as §1
[14] = biological target: Cathepsin S (Homo sapiens, UniProt P25774); assay: Inhibition of human cathepsin-S using Z-Val-Val-Arg-AMC as substrate up to 20 mins by fluorescence assay; procedure, shortened: as §2
[15] = Metabolic stability in NMRI mouse plasma assessed as compound remaining at 1000 ng/mL after 4 hrs; format: ADME, cell-free; conditions: read-out: Stability
Procedure, shortened: (§3)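 Heparinized pooled NMRI mouse plasma was spiked with compound at 1000 ng/mL and incubated at 37 °C in an orbital shaker. Aliquots (n = 3 per time point) were taken at 2 min, 1 h and 4 h and analysed by LC−MS/MS.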

[16] = Plasma concentration in DO10.11 transgenic BALB/c mouse at 50 mg/kg, po administered 30 mins before ovalbumin challenge measured after 4 hrs; format: ADME, organism-based; set-up: dose 50 mg/kg, route oral
[17] = biological target: Cathepsin S (Mus musculus, UniProt O70370); assay: Inhibition of mouse cathepsin-S using Z-Val-Val-Arg-AMC as substrate up to 20 mins by fluorescence assay; procedure, shortened: as §2
[18] = Drug degradation in NMRI mouse plasma at 1000 ng/mL after 4 hrs; format: ADME, cell-free; conditions: read-out: Drug degradation; procedure, shortened: as §3

Chain of Procathepsin L (P07711 whole entry): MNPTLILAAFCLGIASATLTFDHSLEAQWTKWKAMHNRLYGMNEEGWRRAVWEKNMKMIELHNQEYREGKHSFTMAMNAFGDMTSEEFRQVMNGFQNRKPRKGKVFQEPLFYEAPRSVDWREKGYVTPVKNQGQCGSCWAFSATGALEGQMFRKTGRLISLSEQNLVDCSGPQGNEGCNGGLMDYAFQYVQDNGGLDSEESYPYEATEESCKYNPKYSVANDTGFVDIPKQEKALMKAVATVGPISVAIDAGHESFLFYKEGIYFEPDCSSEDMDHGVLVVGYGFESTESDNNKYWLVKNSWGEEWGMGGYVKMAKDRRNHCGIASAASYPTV
Chain of Cathepsin S (Mus musculus, UniProt O70370) (O70370 whole entry): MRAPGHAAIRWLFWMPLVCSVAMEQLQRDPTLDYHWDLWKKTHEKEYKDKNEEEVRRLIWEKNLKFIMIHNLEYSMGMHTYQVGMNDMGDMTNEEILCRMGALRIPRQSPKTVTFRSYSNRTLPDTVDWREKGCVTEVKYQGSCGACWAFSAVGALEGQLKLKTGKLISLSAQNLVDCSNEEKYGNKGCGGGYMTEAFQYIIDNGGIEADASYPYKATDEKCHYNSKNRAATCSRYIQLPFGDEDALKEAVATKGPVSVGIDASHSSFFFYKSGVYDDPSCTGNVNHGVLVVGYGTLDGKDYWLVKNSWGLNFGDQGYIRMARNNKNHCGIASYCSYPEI
Chain of Cathepsin S (Homo sapiens, UniProt P25774) (P25774 whole entry): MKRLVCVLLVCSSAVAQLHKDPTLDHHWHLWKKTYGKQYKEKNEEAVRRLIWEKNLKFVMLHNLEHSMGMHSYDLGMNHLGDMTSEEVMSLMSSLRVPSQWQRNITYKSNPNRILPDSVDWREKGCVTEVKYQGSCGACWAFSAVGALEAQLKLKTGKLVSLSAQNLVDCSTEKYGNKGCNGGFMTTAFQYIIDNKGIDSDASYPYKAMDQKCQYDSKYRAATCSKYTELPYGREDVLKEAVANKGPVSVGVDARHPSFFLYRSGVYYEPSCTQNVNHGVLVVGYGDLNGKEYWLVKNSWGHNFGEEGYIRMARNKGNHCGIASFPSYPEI

Q: For `N#CC1(NC(=O)[C@@H]2C[C@@H](S(=O)(=O)c3ccccc3C(F)(F)F)CN2)CC1`, which bioavailability [1] is on record?
A: 69%

Q: What about the IC50 [2] of the same compound?
A: > 25000 nM

Q: What about the Activity [3] of the same compound?
A: inactive

Q: What about the Vd [4] of the same compound?
A: 0.13 L/kg

Q: And the half-life [5]?
A: 1.1 h

Q: And the AUC/dose [6]?
A: 7200 ng·h/mL

Q: And the IC50 [7]?
A: > 25000 nM

Q: What about the IC50 [8] of the same compound?
A: > 25000 nM

Q: And the clearance [9]?
A: 1.6 mL/min/kg

Q: What about the Stability [10] of the same compound?
A: Stable

Q: What about the AUC/dose [11] of the same compound?
A: 10400 ng·h/mL

Q: And the IC50 [12]?
A: 58 nM

Q: What about the half-life [13] of the same compound?
A: 0.9 h

Q: What about the IC50 [14] of the same compound?
A: 2 nM

Q: What about the remaining at 4 h, 1000 ng/mL [15] of the same compound?
A: 51%

Q: And the concentration at 4 h [16]?
A: 2050 ng/mL

Q: What about the IC50 [17] of the same compound?
A: 6 nM

Q: With `N#CC1(NC(=O)[C@@H]2C[C@@H](S(=O)(=O)c3ccccc3Cl)CN2C(=O)c2ccccc2)CC1` as the compound, how does the IC50 [2] read?
A: 35200 nM

Q: And the IC50 [7]?
A: 6800 nM

Q: What about the metabolised at 4 h, 1000 ng/mL [18] of the same compound?
A: > 90%

Q: What about the IC50 [8] of the same compound?
A: > 25000 nM

Q: What about the IC50 [12] of the same compound?
A: 15 nM

Q: What about the IC50 [14] of the same compound?
A: 0.8 nM

Q: And the IC50 [17]?
A: 1 nM
